# In ChEMBL document CHEMBL3865797, “Design, synthesis and biological evaluation of berberine-benzimidazole hybrids as new type of potentially DNA-targeting antimicrobial agents” (Eur J Med Chem, 2016):
# System: Candida albicans
# Experiment: Antifungal activity against Candida albicans ATCC 76615 measured after 24 hrs by two-fold serial dilution method
# Format: functional
# Details: ATCC 76615, 24 h
# Method in brief: (§1)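 MIC by two-fold serial broth microdilution in 96-well plates, following NCCLS recommendations. Chloromycin, norfloxacin and fluconazole serve as reference drugs. The MIC is read as the lowest concentration that inhibits growth, in µg/mL.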
row,SMILES,MIC80
1,CCn1c(COc2c(OC)ccc3cc4[n+](cc23)CCc2cc3c(cc2-4)OCO3)nc2ccccc21.[Cl-],512 µg/mL
2,COc1ccc2cc3[n+](cc2c1OCc1nc2ccccc2[nH]1)CCc1cc2c(cc1-3)OCO2.[Cl-],256 µg/mL
3,CCCCCn1c(COc2c(OC)ccc3cc4[n+](cc23)CCc2cc3c(cc2-4)OCO3)nc2ccccc21.[Cl-],32 µg/mL
4,COc1ccc2cc3[n+](cc2c1OCc1nc2ccccc2n1Cc1ccc(Cl)cc1Cl)CCc1cc2c(cc1-3)OCO2.[Cl-],512 µg/mL
5,COc1ccc2cc3[n+](cc2c1OCc1nc2ccc(Cl)cc2[nH]1)CCc1cc2c(cc1-3)OCO2.[Cl-],512 µg/mL

# System: Pseudomonas aeruginosa
# Experiment: Antibacterial activity against Pseudomonas aeruginosa measured after 24 hrs by two-fold serial dilution method
# Format: functional
# Details: not given
# Method in brief: as §1
row,SMILES,MIC
1,CCn1c(COc2c(OC)ccc3cc4[n+](cc23)CCc2cc3c(cc2-4)OCO3)nc2ccccc21.[Cl-],512 µg/mL
2,COc1ccc2cc3[n+](cc2c1OCc1nc2ccccc2[nH]1)CCc1cc2c(cc1-3)OCO2.[Cl-],256 µg/mL
3,CCCCCn1c(COc2c(OC)ccc3cc4[n+](cc23)CCc2cc3c(cc2-4)OCO3)nc2ccccc21.[Cl-],64 µg/mL
4,COc1ccc2cc3[n+](cc2c1OCc1nc2ccccc2n1Cc1ccc(Cl)cc1Cl)CCc1cc2c(cc1-3)OCO2.[Cl-],32 µg/mL
5,COc1ccc2cc3[n+](cc2c1OCc1nc2ccc(Cl)cc2[nH]1)CCc1cc2c(cc1-3)OCO2.[Cl-],512 µg/mL

# System: Proteus vulgaris
# Experiment: Antibacterial activity against Bacillus proteus ATCC 13315 measured after 24 hrs by two-fold serial dilution method
# Format: functional
# Details: ATCC 13315, 24 h
# Method in brief: as §1
row,SMILES,MIC
1,CCn1c(COc2c(OC)ccc3cc4[n+](cc23)CCc2cc3c(cc2-4)OCO3)nc2ccccc21.[Cl-],512 µg/mL
2,COc1ccc2cc3[n+](cc2c1OCc1nc2ccccc2[nH]1)CCc1cc2c(cc1-3)OCO2.[Cl-],256 µg/mL
3,CCCCCn1c(COc2c(OC)ccc3cc4[n+](cc23)CCc2cc3c(cc2-4)OCO3)nc2ccccc21.[Cl-],128 µg/mL
4,COc1ccc2cc3[n+](cc2c1OCc1nc2ccccc2n1Cc1ccc(Cl)cc1Cl)CCc1cc2c(cc1-3)OCO2.[Cl-],8 µg/mL
5,COc1ccc2cc3[n+](cc2c1OCc1nc2ccc(Cl)cc2[nH]1)CCc1cc2c(cc1-3)OCO2.[Cl-],32 µg/mL

# System: not listed separately
# Experiment: Antifungal activity against Saccharomyces cerevisiae measured after 24 hrs by two-fold serial dilution method
# Format: functional
# Details: not given
# Method in brief: as §1
row,SMILES,MIC80
1,CCn1c(COc2c(OC)ccc3cc4[n+](cc23)CCc2cc3c(cc2-4)OCO3)nc2ccccc21.[Cl-],512 µg/mL
2,COc1ccc2cc3[n+](cc2c1OCc1nc2ccccc2[nH]1)CCc1cc2c(cc1-3)OCO2.[Cl-],512 µg/mL
3,CCCCCn1c(COc2c(OC)ccc3cc4[n+](cc23)CCc2cc3c(cc2-4)OCO3)nc2ccccc21.[Cl-],512 µg/mL
4,COc1ccc2cc3[n+](cc2c1OCc1nc2ccccc2n1Cc1ccc(Cl)cc1Cl)CCc1cc2c(cc1-3)OCO2.[Cl-],512 µg/mL
5,COc1ccc2cc3[n+](cc2c1OCc1nc2ccc(Cl)cc2[nH]1)CCc1cc2c(cc1-3)OCO2.[Cl-],512 µg/mL

# System: not listed separately
# Experiment: Antifungal activity against Candida utilis measured after 24 hrs by two-fold serial dilution method
# Format: functional
# Details: Cyberlindnera jadinii
# Method in brief: as §1
row,SMILES,MIC80
1,CCn1c(COc2c(OC)ccc3cc4[n+](cc23)CCc2cc3c(cc2-4)OCO3)nc2ccccc21.[Cl-],128 µg/mL
2,COc1ccc2cc3[n+](cc2c1OCc1nc2ccccc2[nH]1)CCc1cc2c(cc1-3)OCO2.[Cl-],64 µg/mL
3,CCCCCn1c(COc2c(OC)ccc3cc4[n+](cc23)CCc2cc3c(cc2-4)OCO3)nc2ccccc21.[Cl-],8 µg/mL
4,COc1ccc2cc3[n+](cc2c1OCc1nc2ccccc2n1Cc1ccc(Cl)cc1Cl)CCc1cc2c(cc1-3)OCO2.[Cl-],2 µg/mL
5,COc1ccc2cc3[n+](cc2c1OCc1nc2ccc(Cl)cc2[nH]1)CCc1cc2c(cc1-3)OCO2.[Cl-],256 µg/mL

# System: Escherichia coli
# Experiment: Antibacterial activity against Escherichia coli JM109 measured after 24 hrs by two-fold serial dilution method
# Format: functional
# Details: JM109, 24 h
# Method in brief: as §1
row,SMILES,MIC
1,CCn1c(COc2c(OC)ccc3cc4[n+](cc23)CCc2cc3c(cc2-4)OCO3)nc2ccccc21.[Cl-],64 µg/mL
2,COc1ccc2cc3[n+](cc2c1OCc1nc2ccccc2[nH]1)CCc1cc2c(cc1-3)OCO2.[Cl-],512 µg/mL
3,CCCCCn1c(COc2c(OC)ccc3cc4[n+](cc23)CCc2cc3c(cc2-4)OCO3)nc2ccccc21.[Cl-],128 µg/mL
4,COc1ccc2cc3[n+](cc2c1OCc1nc2ccccc2n1Cc1ccc(Cl)cc1Cl)CCc1cc2c(cc1-3)OCO2.[Cl-],16 µg/mL
5,COc1ccc2cc3[n+](cc2c1OCc1nc2ccc(Cl)cc2[nH]1)CCc1cc2c(cc1-3)OCO2.[Cl-],512 µg/mL

# System: Salmonella typhi
# Experiment: Antibacterial activity against Salmonella typhi measured after 24 hrs by two-fold serial dilution method
# Format: functional, Salmonella enterica subsp. enterica serovar Typhi
# Details: Salmonella enterica
# Method in brief: (§2)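 Two-fold serial dilution in 96-well microtest plates following NCCLS guidance (micro broth dilution). Chloromycin and norfloxacin serve as positive controls. MIC is reported in µg/mL.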
row,SMILES,MIC
1,CCn1c(COc2c(OC)ccc3cc4[n+](cc23)CCc2cc3c(cc2-4)OCO3)nc2ccccc21.[Cl-],512 µg/mL
2,COc1ccc2cc3[n+](cc2c1OCc1nc2ccccc2[nH]1)CCc1cc2c(cc1-3)OCO2.[Cl-],16 µg/mL
3,CCCCCn1c(COc2c(OC)ccc3cc4[n+](cc23)CCc2cc3c(cc2-4)OCO3)nc2ccccc21.[Cl-],4 µg/mL
4,COc1ccc2cc3[n+](cc2c1OCc1nc2ccccc2n1Cc1ccc(Cl)cc1Cl)CCc1cc2c(cc1-3)OCO2.[Cl-],16 µg/mL
5,COc1ccc2cc3[n+](cc2c1OCc1nc2ccc(Cl)cc2[nH]1)CCc1cc2c(cc1-3)OCO2.[Cl-],64 µg/mL

# System: Staphylococcus aureus
# Experiment: Antibacterial activity against Staphylococcus aureus ATCC 25923 measured after 24 hrs by two-fold serial dilution method
# Format: functional
# Details: ATCC 25923, 24 h
# Method in brief: as §1
row,SMILES,MIC
1,CCn1c(COc2c(OC)ccc3cc4[n+](cc23)CCc2cc3c(cc2-4)OCO3)nc2ccccc21.[Cl-],512 µg/mL
2,COc1ccc2cc3[n+](cc2c1OCc1nc2ccccc2[nH]1)CCc1cc2c(cc1-3)OCO2.[Cl-],512 µg/mL
3,CCCCCn1c(COc2c(OC)ccc3cc4[n+](cc23)CCc2cc3c(cc2-4)OCO3)nc2ccccc21.[Cl-],64 µg/mL
4,COc1ccc2cc3[n+](cc2c1OCc1nc2ccccc2n1Cc1ccc(Cl)cc1Cl)CCc1cc2c(cc1-3)OCO2.[Cl-],64 µg/mL
5,COc1ccc2cc3[n+](cc2c1OCc1nc2ccc(Cl)cc2[nH]1)CCc1cc2c(cc1-3)OCO2.[Cl-],64 µg/mL

# System: Staphylococcus aureus
# Experiment: Antibacterial activity against methicillin-resistant Staphylococcus aureus N315 measured after 24 hrs by two-fold serial dilution method
# Format: functional
# Details: N315, 24 h
# Method in brief: as §2
row,SMILES,MIC
1,CCn1c(COc2c(OC)ccc3cc4[n+](cc23)CCc2cc3c(cc2-4)OCO3)nc2ccccc21.[Cl-],128 µg/mL
2,COc1ccc2cc3[n+](cc2c1OCc1nc2ccccc2[nH]1)CCc1cc2c(cc1-3)OCO2.[Cl-],256 µg/mL
3,CCCCCn1c(COc2c(OC)ccc3cc4[n+](cc23)CCc2cc3c(cc2-4)OCO3)nc2ccccc21.[Cl-],16 µg/mL
4,COc1ccc2cc3[n+](cc2c1OCc1nc2ccccc2n1Cc1ccc(Cl)cc1Cl)CCc1cc2c(cc1-3)OCO2.[Cl-],4 µg/mL
5,COc1ccc2cc3[n+](cc2c1OCc1nc2ccc(Cl)cc2[nH]1)CCc1cc2c(cc1-3)OCO2.[Cl-],256 µg/mL

# System: Micrococcus luteus
# Experiment: Antibacterial activity against Micrococcus luteus ATCC 4698 measured after 24 hrs by two-fold serial dilution method
# Format: functional
# Details: NCTC 2665, 24 h
# Method in brief: as §1
row,SMILES,MIC
1,CCn1c(COc2c(OC)ccc3cc4[n+](cc23)CCc2cc3c(cc2-4)OCO3)nc2ccccc21.[Cl-],64 µg/mL
2,COc1ccc2cc3[n+](cc2c1OCc1nc2ccccc2[nH]1)CCc1cc2c(cc1-3)OCO2.[Cl-],32 µg/mL
3,CCCCCn1c(COc2c(OC)ccc3cc4[n+](cc23)CCc2cc3c(cc2-4)OCO3)nc2ccccc21.[Cl-],32 µg/mL
4,COc1ccc2cc3[n+](cc2c1OCc1nc2ccccc2n1Cc1ccc(Cl)cc1Cl)CCc1cc2c(cc1-3)OCO2.[Cl-],16 µg/mL
5,COc1ccc2cc3[n+](cc2c1OCc1nc2ccc(Cl)cc2[nH]1)CCc1cc2c(cc1-3)OCO2.[Cl-],128 µg/mL

# System: Bacillus subtilis
# Experiment: Antibacterial activity against Bacillus subtilis measured after 24 hrs by two-fold serial dilution method
# Format: functional
# Details: not given
# Method in brief: as §1
row,SMILES,MIC
1,CCn1c(COc2c(OC)ccc3cc4[n+](cc23)CCc2cc3c(cc2-4)OCO3)nc2ccccc21.[Cl-],512 µg/mL
2,COc1ccc2cc3[n+](cc2c1OCc1nc2ccccc2[nH]1)CCc1cc2c(cc1-3)OCO2.[Cl-],512 µg/mL
3,CCCCCn1c(COc2c(OC)ccc3cc4[n+](cc23)CCc2cc3c(cc2-4)OCO3)nc2ccccc21.[Cl-],32 µg/mL
4,COc1ccc2cc3[n+](cc2c1OCc1nc2ccccc2n1Cc1ccc(Cl)cc1Cl)CCc1cc2c(cc1-3)OCO2.[Cl-],512 µg/mL
5,COc1ccc2cc3[n+](cc2c1OCc1nc2ccc(Cl)cc2[nH]1)CCc1cc2c(cc1-3)OCO2.[Cl-],512 µg/mL

# System: Aspergillus flavus
# Experiment: Antifungal activity against Aspergillus flavus measured after 24 hrs by two-fold serial dilution method
# Format: functional
# Details: not given
# Method in brief: as §1
row,SMILES,MIC80
1,CCn1c(COc2c(OC)ccc3cc4[n+](cc23)CCc2cc3c(cc2-4)OCO3)nc2ccccc21.[Cl-],256 µg/mL
2,COc1ccc2cc3[n+](cc2c1OCc1nc2ccccc2[nH]1)CCc1cc2c(cc1-3)OCO2.[Cl-],32 µg/mL
3,CCCCCn1c(COc2c(OC)ccc3cc4[n+](cc23)CCc2cc3c(cc2-4)OCO3)nc2ccccc21.[Cl-],16 µg/mL
4,COc1ccc2cc3[n+](cc2c1OCc1nc2ccccc2n1Cc1ccc(Cl)cc1Cl)CCc1cc2c(cc1-3)OCO2.[Cl-],16 µg/mL
5,COc1ccc2cc3[n+](cc2c1OCc1nc2ccc(Cl)cc2[nH]1)CCc1cc2c(cc1-3)OCO2.[Cl-],32 µg/mL
